# High-throughput results from PubChem.
# Sampled rows, rich in hits. Any-hit rate of the full collection: about 1.6%.
# Efa HMGR inh: inhibitors of E. faecalis class II HMGR, primary screen, biochemical, Enterococcus faecalis; purified E. faecalis HMGR, NADPH absorbance 340 nm kinetic; inhibition, % at 10 µM; actives 0.41% (n = 190,000); AID 1066, 2008;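 active = inhibition above a set limit, the median over all tested compounds plus 3 SD, cut at about 9.5% in these data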;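 note: enzyme runs in reverse so mevalonate oxidation gives rising NADPH absorbance; 0% = complete reaction with DMSO and 100% = background rate lacking mevalonate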
# p47phox inh: p47phox/p22phox peptide binding inhibitors, primary screen, biochemical, uHTS, NADPH oxidase regulatory subunit; Neutrophil cytosol factor 1 (Homo sapiens), P14598; fluorescence polarization, 2 h; inhibition, % at 24.7 µM; actives 0.53% (n = 220,000); AID 1274, 2008;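 active = inhibition above about 30%, limit read from the data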;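 note: 0% = p47phox with labelled peptide and 100% = labelled peptide alone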
# ABCB1 block: ABCB1 efflux pump inhibitors, primary screen, cell-based, multiplex, flow cytometry, ABCG2 counter-screen; actives 0.067% (n = 190,000); AID 1326, 2008; inhibition, % at 6.6 µM; ATP-dependent translocase ABCB1 (Homo sapiens), P08183; CCRF-Adr cells, JC-1 efflux; in the data active = inhibition above about 40%;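 note: 0% = vehicle and 100% = reference inhibitor; higher value means more JC-1 retained so stronger ABCB1 efflux block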
# Diaph inh CS: diaphorase inhibitors and chemical oxidizers, primary screen, counter-screen for diaphorase-coupled primary assays, biochemical, uHTS, resorufin fluorescence | AID 1217, 2008 | actives 0.69% (n = 190,000) | inhibition, % at 20 µM | diaphorase resazurin-to-resorufin fluorescence, NADH, 16 min; bacterial (C. kluyveri) enzyme, not human;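 active = primary screen inhibition at 20 µM above a set limit, cut at about 50% in these data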;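 note: plate controls were DMSO with full reaction for no effect and wells lacking NADH for full effect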
#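 Detection: fluorescence of resorufin formed from resazurin, Ex 544/Em 590 nm; test system: Clostridium kluyveri diaphorase enzyme; amount: 0.14 U/mL diaphorase, enzyme working solution; times: 16-min room-temperature incubation before reading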
# Diaphorase act: compounds boosting diaphorase resazurin reduction – biochemical, uHTS, resorufin fluorescence, counter-screen for diaphorase-coupled primary assays, primary screen. Diaphorase/resazurin coupled assay, 16 min; hits give high values; 1 = vehicle wells, 0 = NADH-free wells. activation factor at 20 µM. actives 0.005% (n = 190,000). AID 1229, 2008;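 active = diaphorase activity raised at least twofold by the compound at 20 µM; inactive = activation factor below 2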
#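 Material: bacterial diaphorase enzyme (C. kluyveri); amount: enzyme 0.07 U/mL final; reagent: NADH substrate 0.114 mM plus resazurin dye 0.1 mM, final; doses: single compound dose of 20 µM, 1% DMSO final; timing: 16 min enzyme reaction, ambient temperature; measured by: fluorescence of resorufin, 544 nm excitation, 590 nm emission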
# ABCG2 block: ABCG2 efflux pump inhibitors, primary screen, multiplex with ABCB1, IgMXP3 cells, flow cytometry. Broad substrate specificity ATP-binding cassette transporter ABCG2 (Homo sapiens), Q9UNQ0. JC-1 efflux. inhibition, % at 6.6 µM. actives 0.1% (n = 190,000). AID 1325, 2008;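 active = inhibition above 80%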;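 note: 0% = DMSO and 100% = nicardipine control wells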
# Target sequence (Q9UNQ0 whole entry, looked up): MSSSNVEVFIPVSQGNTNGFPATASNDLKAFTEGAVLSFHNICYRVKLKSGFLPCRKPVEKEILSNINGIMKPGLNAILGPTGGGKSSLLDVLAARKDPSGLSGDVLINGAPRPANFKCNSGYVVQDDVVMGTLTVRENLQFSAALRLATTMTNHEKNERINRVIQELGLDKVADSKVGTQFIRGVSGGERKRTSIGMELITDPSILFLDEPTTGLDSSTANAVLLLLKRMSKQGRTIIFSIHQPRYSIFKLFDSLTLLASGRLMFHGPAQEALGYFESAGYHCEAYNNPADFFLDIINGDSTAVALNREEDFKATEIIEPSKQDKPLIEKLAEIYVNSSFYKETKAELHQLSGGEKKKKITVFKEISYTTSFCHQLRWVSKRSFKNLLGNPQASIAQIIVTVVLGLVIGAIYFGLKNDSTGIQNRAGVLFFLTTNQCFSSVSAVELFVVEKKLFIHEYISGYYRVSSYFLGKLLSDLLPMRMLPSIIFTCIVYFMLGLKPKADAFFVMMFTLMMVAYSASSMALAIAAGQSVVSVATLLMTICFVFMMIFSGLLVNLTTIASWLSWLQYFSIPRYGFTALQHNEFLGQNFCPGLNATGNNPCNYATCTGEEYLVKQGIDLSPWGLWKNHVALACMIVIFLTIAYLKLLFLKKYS
#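 Test system: ABCG2 IgMXP3 and barcoded ABCB1 CCRF-Adr cell mix; Schedule: cells with compound and JC-1, 10 min at 25 °C, rotating, no wash; Technique: flow cytometry of retained JC-1 fluorescence; Measure: % inhibition of efflux relative to nicardipine and DMSO; Controls: nicardipine high and DMSO low controls.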
# * marks the source's active call; other numbers are inactive results; / = no result shown.
SMILES,Efa HMGR inh,p47phox inh,ABCB1 block,Diaph inh CS,Diaphorase act,ABCG2 block
Cc1ccc(-n2c(C)nc3oc4ccccc4c(=O)c3c2=O)cc1,0.2,-55.9,0.3,55.9*,0.4,0.7
COCCNC(=O)c1ccc2c3n(nc2c1)-c1ccccc1CO3,/,0.4,/,/,/,/
CCn1c(C)nc2cc(C(=O)NNC(=S)NC(=O)c3ccccc3)ccc21,1.2,-36.7,-1.4,54.9*,0.5,3.7
CCCn1c(O)c(N=Nc2ccc3ccccc3n2)c2ccccc21,-0.5,-107.1,1.4,19.3,0.8,-1.0
CC(C)(O)C1Cc2cc(/C=C/C(=O)O)c(O)cc2O1 (stereo unspecified),1.1,84.8*,0.4,31.9,0.7,1.1
CCN(CC)CC(=O)Nc1ccc(/C(C)=N/NC2=NCCN2)cc1,9.7*,-3.3,-0.2,-24.4,1.2,-0.1
CC1CCCN(C(=O)C2CCN(CC(C)c3ccccc3)CC2)C1 (stereo unspecified),14.7*,9.7,0.6,17.8,0.8,0.0
Cc1ccccc1-c1nnc(SCC(=O)N(CC(C)C)c2c(N)n(CC(C)C)c(=O)[nH]c2=O)n1C,/,-4.6,/,/,/,/
Cc1cn2nc(N)c3ccccc3c2n1,-2.6,-20.7,0.3,7.5,0.9,3.1
N#Cc1c(NC(=O)CSc2ncn[nH]2)sc2c1CCCCC2,1.8,-8.3,0.4,14.0,0.9,12.7
CCN1CCN(CCNC(=O)c2ccc(/C=C3/Sc4ccccc4N(Cc4ccccc4C)C3=O)cc2)CC1,-1.6,104.3*,1.2,-40.6,1.4,-5.0
CC(=O)c1ccc(S(=O)(=O)Nc2cccc(-c3ccc4nncn4n3)c2)cc1,0.4,-3.1,0.3,12.0,0.9,0.6
C#CCOCCOCCOCCNc1nc(N2CCOCC2)nc(N2CCN(C(=O)[C@H](Cc3ccc(O)cc3)n3cc([C@@H](N)C(C)CC)nn3)CC2)n1 (stereo partly specified),1.3,-7.8,-0.1,78.7*,0.2,-0.9
C=CCOC(=O)C1=C(C)NC(=S)NC1/C=C/c1ccccc1 (stereo unspecified),-3.0,-15.7,0.1,-4.4,1,0.3
CN(C)Cc1cc(O)c(CN(C)C)cc1O,/,37.2*,/,/,/,/
Cc1ccc(-c2nn(C)c(=O)c3ccccc23)cc1CNC(=O)Cn1nc(-c2ccccc2)c2ccccc2c1=O,-4.7,41.4*,1.3,3.6,1,3.2
COc1cccc(S(=O)(=O)NCc2ccc(C(=O)Nc3ccc(Cl)cc3)cc2)c1,-5.9,4.5,-0.3,4.6,1,5.5
Cc1ccccc1NC(=O)CCC(=O)OCC(=O)c1cccc([N+](=O)[O-])c1,-6.7,32.4*,-0.1,-3.9,1,-0.1
COc1ccc(-c2nc(C(N)=O)c3[nH]c(=O)n(-c4cccc(Cl)c4)c3n2)cc1OC,-3.0,36.9*,0.9,-9.7,1.1,3.8
Cc1[nH]ccc(=O)c1Oc1ncc(C(F)(F)F)cc1Cl,-3.4,-13.9,0.8,-6.6,1.1,2.1
COc1ccccc1Nc1nnc(SCC(=O)N2CC(=O)Nc3ccccc32)s1,-11.5,-7.4,0.2,23.3,0.8,46.4
Cc1cc(C)n2nc(C(=O)N/N=C/c3ccc(Cl)cc3)nc2n1,-6.8,0.4,0.8,4.6,1,10.7
CSc1ccc(/C=C(/NC(=O)c2ccc(C)cc2)C(=O)Nc2cccc(F)c2)cc1,-4.9,67.3*,0.2,7.4,0.9,4.1
COc1cccc(CNc2cc(CSc3ccc(Cl)cc3)nc(C)n2)c1,1.4,-7.0,0.6,18.2,0.8,3.0
O=C(CNC(=S)N(Cc1ccccc1F)C1CCCCC1)NCCN1CCOCC1,-5.0,-3.0,1.3,-8.9,1.1,0.5
SMILES,Efa HMGR inh,p47phox inh,ABCB1 block,Diaph inh CS,Diaphorase act,ABCG2 block
Cc1ccc2nc3sc(-c4nnc(-c5ccccc5[N+](=O)[O-])o4)c(N)c3cc2c1,8.5,43.5*,-0.3,4.6,1,-0.8
COc1ncnc2c1oc1nc(C)c3c(c12)CC(C)(C)OC3,/,-3.4,/,/,/,/
COc1ccccc1CNc1ccc(N2CCCCC2)cc1,-2.2,-0.2,0.4,65.4*,0.3,1.9
O=C1/C(=C/C=C/c2ccco2)SC(=S)N1c1ccc(O)cc1,/,-62.8,/,/,/,/
Cc1sc2nc(CN3CCOCC3)[nH]c(=S)c2c1C,-1.9,3.9,0.0,72.8*,0.3,0.5
Cc1cc2cccc(C)c2nc1SCC(=O)NNC(=O)c1ccco1,13.9*,3.7,0.4,5.5,0.9,4.1
Cc1cc(C)c[n+](CC(=O)c2ccc(NC(=O)c3ccccc3)cc2)c1,0.9,-2.1,0.2,70.7*,0.3,0.4
O=c1/c(=C/c2ccccn2)sc2nc3ccccc3n12,-2.0,-0.2,0.1,15.4,0.8,5.4
CC(=O)Oc1ccc2ccc(=O)oc2c1,-3.1,-6.6,0.1,10.9,0.9,1.4
COc1ccc(C(=S)N2CCN(c3ccccc3Cl)CC2)cc1OC,/,2.7,/,/,/,/
O=C1/C(=C/c2ccc([N+](=O)[O-])cc2)C=C(c2ccccc2)N1c1ccccc1,-2.6,-95.7,0.7,16.0,0.8,1.5
Oc1ccc(-c2csc(Nc3ncccn3)n2)cc1O,4.4,3.1,0.1,51.8*,0.5,-0.1
COc1cc(C(=S)N2CCN(c3ccccc3Cl)CC2)cc(O)c1O,-1.3,-4.4,-1.0,61.4*,0.4,-2.6
O=C(COc1cccc(Br)c1)NN=C1c2ccccc2-c2ccccc21,-2.8,68.2*,0.8,2.3,1,4.5
CC(=O)Nc1ccc(S(=O)(=O)Nc2cccc(-c3ccc4nncn4n3)c2)cc1,11.2*,-5.7,1.7,15.0,0.8,5.6
O=C1/C(=C/c2ccc([N+](=O)[O-])cc2)C=C(c2ccccc2)N1c1ccc(O)cc1,-6.3,55.6*,-0.1,0.0,1,-0.1
CCOc1ccc(NC(=O)CN2C(=O)CSC(C)C2=O)cc1 (stereo unspecified),-0.5,1.3,-0.2,-5.4,1.1,1.2
CCC(NC(C)C)C(O)c1ccc(O)c(O)c1 (stereo unspecified),-2.8,2.5,0.0,58.6*,0.4,-0.4
O=C(N/N=C/c1ccc([N+](=O)[O-])o1)c1cc2c(ccc3ccccc32)o1,-1.5,30.3*,-0.6,17.1,0.8,-0.9
O=C(Oc1c(CN2CCOCC2)cc(Cl)c2cccnc12)c1ccccc1,1.8,-2.0,0.6,29.9,0.7,7.7
O=C(O)c1cc(C(=O)O)cc(-c2ccc(/C=c3/sc4nc5ccccc5n4c3=O)o2)c1,0.8,-42.6,-1.1,97.6*,0,-3.3
